Laboratory results: ChEMBL document CHEMBL1140566, “Discovery of novel isoxazolines as anti-tuberculosis agents” (Bioorg Med Chem Lett, 2007)
≈ marks a conversion by molar mass, not a printed value.

Columns and labels:
[1] = AUC (0 to infinity) in rat at 10 mg/kg, iv; format: ADME, organism-based; parameters: time infinity, dose 10 mg/kg, route intravenous; conditions: plasma
Summary of the method: (§1)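 Rats were given single doses at 10 mg/kg intravenously or 100 mg/kg orally. Half-life, AUC to infinity (μg·hr/L), volume of distribution (L/kg) and clearance (L/hr/kg) were derived for each route. Oral bioavailability was calculated relative to the IV dose.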

[2] = Bioavailability in rat at 100 mg/kg, po; format: ADME, organism-based; conditions: in vivo; summary of the method: as §1
[3] = Clearance in rat at 100 mg/kg, po; format: ADME, organism-based; parameters: dose 100 mg/kg, route oral; conditions: in vivo; summary of the method: as §1
[4] = Solubility at pH 7.4 by shake-flask method; format: physicochemical; conditions: buffer
Summary of the method: (§2)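 Aqueous solubility was determined by a miniaturized shake-flask method at pH 6.0 and at pH 7.4, reported in mg/L.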

[5] = Clearance in rat at 10 mg/kg, iv; format: ADME, organism-based; parameters: dose 10 mg/kg, route intravenous; conditions: in vivo; summary of the method: as §1
[6] = AUC (0 to infinity) in rat at […]; format: ADME, organism-based; parameters: time infinity; conditions: plasma
Rattus norvegicus = test: Volume of distribution in rat at 100 mg/kg, po; format: ADME, organism-based; parameters: dose 100 mg/kg, route oral; conditions: in vivo; summary of the method: as §1
[7] = system: Mycobacterium tuberculosis; test: Antituberculosis activity in Mycobacterium tuberculosis infected rat assessed as reduction of colony formation; format: functional
[8] = Volume of distribution in rat at 10 mg/kg, iv; format: ADME, organism-based; parameters: dose 10 mg/kg, route intravenous; conditions: in vivo; summary of the method: as §1
[9] = Stability in rat liver microsomes after 90 mins; format: ADME, Microsome; conditions: read-out: Stability
Summary of the method: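 Compounds were incubated with pooled rat liver microsomes and loss of parent was monitored. Intact parent was quantified by LC-MS/MS and reported as % remaining at 90 min.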

[10] = Half life in rat at 10 mg/kg, iv; format: ADME, organism-based; parameters: dose 10 mg/kg, route intravenous; conditions: in vivo; summary of the method: as §1
[11] = system: Mycobacterium tuberculosis; test: Antituberculosis activity against Mycobacterium tuberculosis by microbroth dilution method; format: functional
Summary of the method: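 M. tuberculosis susceptibility was measured by microbroth dilution and reported as MIC90 in μg/mL.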

[12] = Protein binding in rat; format: ADME, organism-based; conditions: plasma, read-out: PB (converted)
Summary of the method: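 Plasma protein binding was measured by equilibrium dialysis in RED devices and reported as percent bound.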

[13] = Solubility at pH 6.0 by shake-flask method; format: physicochemical; conditions: buffer; summary of the method: as §2
[14] = Half life in rat at 100 mg/kg, po; format: ADME, organism-based; parameters: dose 100 mg/kg, route oral; conditions: in vivo; summary of the method: as §1

SMILES	Log10 cfu [7]	remaining at 1.5 h [9]	MIC90 [11]	fraction unbound [12]	solubility thermodynamic [13]	other results
O=[N+]([O-])c1ccc(C2=NOC(c3ccc(N4CCN(Cc5ccccc5)CC4)cc3)C2)o1 (stereo not given)	0.64	31%	0.05 ng/mL (≈ 0.000116 µM)	0.001	3.34 µg/mL (≈ 7.72 µM)	AUC(0-inf) [1]: 19100 ng·h/mL; bioavailability [2]: 34.5%; CL/F [3]: 26.3 mL/min/kg; solubility thermodynamic [4]: 0.236 µg/mL (≈ 0.546 µM); clearance [5]: 8.83 mL/min/kg; AUC(0-inf) [6]: 65900 ng·h/mL; Vd (Rattus norvegicus): 9.3 L/kg; Vd [8]: 2 L/kg; half-life [10]: 2.6 h; half-life [14]: 4.2 h
c1ccc(CN2CCN(c3ccc(C4CC(c5ccncc5)=NO4)cc3)CC2)cc1 (stereo not given)	–	–	50000 ng/mL (≈ 125 µM)	–	–	–
CCOC(=O)N1CCN(c2ccc(C3CC(c4ccc([N+](=O)[O-])o4)=NO3)cc2)CC1 (stereo not given)	0.59	12%	0.1 ng/mL (≈ 0.000241 µM)	0.01	4 µg/mL (≈ 9.65 µM)	solubility thermodynamic [4]: 3.6 µg/mL (≈ 8.69 µM)
O=[N+]([O-])c1ccc(C2=NOC(c3ccc(N4CCN(Cc5ccccc5)CC4)cc3)C2)cc1 (stereo not given)	–	–	> 200000 ng/mL	–	–	–
O=[N+]([O-])c1ccc(C2=NOC(c3ccc(N4CCCCC4)cc3)C2)o1 (stereo not given)	–	6%	1.56 ng/mL (≈ 0.00457 µM)	0.012	0.017 µg/mL (≈ 0.0498 µM)	Solubility [4]: 0.014 µg/mL (≈ 0.041 µM)
NNC(=O)c1ccncc1 [ISONIAZID]	3.98	–	25 ng/mL (≈ 0.182 µM)	–	–	–
CC(C)NC(=O)N1CCN(c2ccc(C3CC(c4ccc([N+](=O)[O-])o4)=NO3)cc2)CC1 (stereo not given)	0.83	26%	0.2 ng/mL (≈ 0.000468 µM)	0.027	27.7 µg/mL (≈ 64.8 µM)	solubility thermodynamic [4]: 20 µg/mL (≈ 46.8 µM)
c1ccc(CN2CCN(c3ccc(C4CC(c5ccccn5)=NO4)cc3)CC2)cc1 (stereo not given)	–	–	> 200000 ng/mL	–	–	–
CC(C)(C)OC(=O)N1CCN(c2ccc(C3CC(c4ccc([N+](=O)[O-])o4)=NO3)cc2)CC1 (stereo not given)	–	–	0.1 ng/mL (≈ 0.000226 µM)	–	–	–
CCCC1=NOC(c2ccc(N3CCN(Cc4ccccc4)CC3)cc2)C1 (stereo not given)	–	–	> 200000 ng/mL	–	–	–
CCOC(=O)C1=NOC(c2ccc(N3CCN(Cc4ccccc4)CC3)cc2)C1 (stereo not given)	–	–	1560 ng/mL (≈ 3.96 µM)	–	–	–
